Reference: ChEMBL document CHEMBL1146089, “Development of the first potential covalent inhibitors of anandamide cellular uptake” (J Med Chem, 2006)

Key:
[1] = target: T1, Fatty-acid amide hydrolase 1 (Rattus norvegicus, UniProt P97612); experiment: Inhibition of [14C]anandamide hydrolysis in rat brain membrane in the absence of UV irradiation; type: functional, cell membranes
T1 sequence (P97612 whole entry): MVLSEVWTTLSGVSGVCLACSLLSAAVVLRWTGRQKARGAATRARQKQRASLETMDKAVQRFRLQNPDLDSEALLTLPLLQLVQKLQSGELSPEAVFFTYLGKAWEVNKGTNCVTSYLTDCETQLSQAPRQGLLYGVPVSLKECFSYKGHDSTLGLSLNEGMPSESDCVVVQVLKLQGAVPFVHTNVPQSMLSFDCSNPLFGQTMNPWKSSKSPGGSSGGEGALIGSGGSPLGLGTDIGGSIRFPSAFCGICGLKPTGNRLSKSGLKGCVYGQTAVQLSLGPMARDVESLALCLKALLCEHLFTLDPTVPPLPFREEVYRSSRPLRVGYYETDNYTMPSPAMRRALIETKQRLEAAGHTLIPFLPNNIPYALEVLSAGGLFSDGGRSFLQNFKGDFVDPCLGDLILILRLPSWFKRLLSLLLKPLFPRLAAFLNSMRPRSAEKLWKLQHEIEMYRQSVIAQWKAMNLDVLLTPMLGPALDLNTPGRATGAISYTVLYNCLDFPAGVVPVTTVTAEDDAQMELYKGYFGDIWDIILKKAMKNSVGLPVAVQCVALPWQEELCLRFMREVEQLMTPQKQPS

RBL-2H3 [2] = experiment: Inhibition of uptake of [14C]anandamide pre-incubated for 1 hr with intact RBL2H3 cells expressing AEA membrane transporter; type: functional, cell-based; conditions: Rattus norvegicus
How it was run: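 RBL-2H3 cells preincubated with compound 60 min at 25 °C under normal lab light. Cells then washed 3× with medium containing 0.2% BSA and 2× with BSA-free medium, then given [14C]AEA for 5 min without inhibitor. Uptake was taken as residual [14C]AEA in the medium (CHCl3/CH3OH 2:1 extraction, scintillation counting). IC50, N = 3.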

RBL-2H3 [3] = experiment: Inhibition of uptake of [14C]anandamide co-incubated with RBL2H3 cells expressing AEA membrane transporter; type: functional, cell-based; conditions: Rattus norvegicus
How it was run: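 RBL-2H3 cells incubated with [14C]AEA for 5 min at 37 °C with increasing compound concentrations, sometimes after a 10 min preincubation with compound. Uptake was taken as residual [14C]AEA in the medium after CHCl3/CH3OH 2:1 extraction and scintillation counting. Nonspecific binding was measured with 100 µM AEA. IC50 calculated, mean ± SE, N = 3.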

[4] = target: T1, Fatty-acid amide hydrolase 1; experiment: Inhibition of [14C]anandamide hydrolysis in rat brain membrane
C6 [5] = experiment: Inhibition of [14C]anandamide uptake in C6 cells expressing AEA membrane transporter in dark at 10 uM; type: functional; conditions: Rattus norvegicus
How it was run: (§1)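 Rat C6 glioma cells preincubated with compound 8 min at 25 °C, either in the dark or under UV light (315-400 nm, 125W). Cells then washed 3× with medium containing 0.2% BSA and 2× with BSA-free medium, then given [14C]AEA for 5 min with no inhibitor present. Uptake was taken as residual [14C]AEA in the medium (CHCl3/CH3OH 2:1 extraction, scintillation counting). Nonspecific binding was measured with 100 µM AEA. Values are % inhibition, mean ± SE, N = 3 or 6.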

C6 [6] = experiment: Inhibition of [14C]anandamide uptake in C6 cells expressing AEA membrane transporter under UV irradiation at 10 uM; type: functional; conditions: Rattus norvegicus, C6, light or radiation study; how it was run: as §1
C6 [7] = experiment: Inhibition of [14C]anandamide uptake in C6 cells expressing AEA membrane transporter under UV irradiation at 5 uM; type: functional; conditions: Rattus norvegicus, C6, light or radiation study; how it was run: as §1
C6 [8] = experiment: Inhibition of [14C]anandamide uptake in C6 cells expressing AEA membrane transporter in dark at 5 uM; type: functional; conditions: Rattus norvegicus; how it was run: as §1

For `CCCCCCCC/C=C\CCCCCCCC(=O)N[C@@H](Cc1ccc(O)cc1)C(=O)CCl`, which IC50 [1] is on record?
Its IC50 is > 50 µM.

And the IC50 (RBL-2H3 [2])?
The IC50 was > 25 µM.

What about the IC50 (RBL-2H3 [3]) of the same compound?
The IC50 was 10 µM.

And the IC50 [4]?
The IC50 was > 50 µM.

With `N#CCCCCCCCC/C=C\CCCCCCCC(=O)N[C@H](CO)Cc1ccc(O)cc1` as the compound, how does the IC50 (RBL-2H3 [3]) read?
Its IC50 is 23.1 µM.

Which inhibition at 10 µM (C6 [5]) does the source give for `CCCCCCCC/C=C\CCCCCCCC(=O)N[C@H](CO)Cc1ccc(C(=O)c2ccc(O)cc2)cc1` here?
Its inhibition at 10 µM is 73.6%.

And the inhibition at 10 µM (C6 [6])?
The inhibition at 10 µM was 73.2%.

What about the inhibition at 5 µM (C6 [7]) of the same compound?
The inhibition at 5 µM was 68.6%.

And the IC50 (RBL-2H3 [3])?
Its IC50 is 10.1 µM.

And the inhibition at 5 µM (C6 [8])?
Its inhibition at 5 µM is 28.3%.

Which IC50 (RBL-2H3 [2]) does the source give for `O=C(CCCCCCC/C=C\CCCCCCCCI)N[C@@H](CO)Cc1ccc(O)cc1` here?
The IC50 was > 25 µM.

What about the IC50 (RBL-2H3 [3]) of the same compound?
The IC50 was 14 µM.

Which IC50 [1] does the source give for `[N-]=[N+]=Nc1ccc(I)cc1C(=O)OCC/C=C\CCCCCCCC(=O)N[C@H](CO)Cc1ccc(O)cc1` here?
The IC50 was > 50 µM.

What about the inhibition at 10 µM (C6 [5]) of the same compound?
Its inhibition at 10 µM is 32.8%.

And the inhibition at 10 µM (C6 [6])?
The inhibition at 10 µM was 60%.

And the IC50 (RBL-2H3 [3])?
The IC50 was 11 µM.

What about the IC50 [4] of the same compound?
Its IC50 is > 50 µM.

Which IC50 [1] does the source give for `CCCCCCCC/C=C\CCCCCCCC(=O)N[C@H](Cc1ccc(O)cc1)C(=O)CCl` here?
The IC50 was > 50 µM.

And the IC50 (RBL-2H3 [3])?
The IC50 was > 25 µM.

What about the IC50 [4] of the same compound?
Its IC50 is > 50 µM.

`N#CCCCCCCCC/C=C\CCCCCCCC(=O)N[C@@H](CO)Cc1ccc(O)cc1` was tested. Which IC50 (RBL-2H3 [3]) did it give?
The IC50 was > 25 µM.

For `CCCCCCCC/C=C\CCCCCCCC(=O)N[C@H](CO)Cc1ccc(C(=O)CCl)cc1`, which IC50 (RBL-2H3 [3]) is on record?
The IC50 was > 25 µM.

With `CCCCCCCC/C=C\CCCCCCCC(=O)N[C@@H](CO)Cc1ccc(C(=O)C=[N+]=[N-])cc1` as the compound, how does the IC50 (RBL-2H3 [3]) read?
Its IC50 is > 25 µM.

With `CCCCCCCC/C=C\CCCCCCCC(=O)N[C@@H](Cc1ccc(O)cc1)C(=O)COC(=O)c1c(Cl)cccc1Cl` as the compound, how does the IC50 [1] read?
Its IC50 is > 50 µM.

And the IC50 (RBL-2H3 [2])?
Its IC50 is > 25 µM.

What about the IC50 (RBL-2H3 [3]) of the same compound?
The IC50 was 16.1 µM.

What about the IC50 [4] of the same compound?
The IC50 was > 50 µM.

Which results are given for `CCCCCCCC/C=C\CCCCCCCC(=O)N[C@H](CO)Cc1ccc(C(=O)c2ccccc2)cc1`?
inhibition at 10 µM (C6 [5]): 65.8%; inhibition at 10 µM (C6 [6]): 57.2%; inhibition at 5 µM (C6 [7]): 30.3%; IC50 (RBL-2H3 [3]): 6 µM; inhibition at 5 µM (C6 [8]): 37.5%

Which IC50 (RBL-2H3 [3]) does the source give for `O=C(CCCCCCC/C=C\CCCCCCCCBr)N[C@@H](CO)Cc1ccc(O)cc1` here?
Its IC50 is 20.1 µM.

Which results are given for `O=C(CCCCCCC/C=C\CCCCCCCCI)N[C@H](CO)Cc1ccc(O)cc1`?
IC50 (RBL-2H3 [2]): > 25 µM; IC50 (RBL-2H3 [3]): 10.8 µM

`CCCCCCCC/C=C\CCCCCCCC(=O)N[C@@H](CO)Cc1ccc(C(=O)c2ccc(O)cc2)cc1` was tested. Which IC50 (RBL-2H3 [3]) did it give?
Its IC50 is 8.1 µM.

How did the IC50 (RBL-2H3 [2]) turn out when `O=C(CCCCCCC/C=C\CCCCCCCCBr)N[C@H](CO)Cc1ccc(O)cc1` was run?
Its IC50 is > 25 µM.

What about the IC50 (RBL-2H3 [3]) of the same compound?
Its IC50 is 10.2 µM.

With `CCCCCCCC/C=C\CCCCCCCC(=O)N[C@H](CO)Cc1ccc(C(=O)C=[N+]=[N-])cc1` as the compound, how does the IC50 (RBL-2H3 [3]) read?
The IC50 was > 25 µM.

What does the source list for `O=C(CCCCCCC/C=C\CCOC(=O)c1ccccc1)N[C@H](CO)Cc1ccc(O)cc1`?
IC50 [1]: > 50 µM; IC50 (RBL-2H3 [3]): > 25 µM; IC50 [4]: > 50 µM

For `CCCCCCCC/C=C\CCCCCCCC(=O)N[C@@H](Cc1ccc(O)cc1)C(=O)CI`, which IC50 [1] is on record?
The IC50 was > 50 µM.

And the IC50 (RBL-2H3 [3])?
The IC50 was > 25 µM.

What about the IC50 [4] of the same compound?
Its IC50 is > 50 µM.

`CCCCCCCC/C=C/CCCCCCCC(=O)N[C@H](CO)Cc1ccc(C(=O)c2ccccc2)cc1` was tested. Which IC50 (RBL-2H3 [3]) did it give?
The IC50 was 10 µM.

How did the IC50 [1] turn out when `CCCCCCCC/C=C\CCCCCCCC(=O)N[C@H](Cc1ccc(O)cc1)C(=O)CI` was run?
Its IC50 is > 50 µM.

What about the IC50 (RBL-2H3 [3]) of the same compound?
The IC50 was > 25 µM.

And the IC50 [4]?
Its IC50 is > 50 µM.

`CCCCCCCC/C=C\CCCCCCCC(=O)N[C@H](Cc1ccc(O)cc1)C(=O)COC(=O)c1c(Cl)cccc1Cl` was tested. Which IC50 [1] did it give?
The IC50 was > 50 µM.

And the IC50 (RBL-2H3 [2])?
The IC50 was > 25 µM.

What about the IC50 (RBL-2H3 [3]) of the same compound?
The IC50 was 7.5 µM.

What about the IC50 [4] of the same compound?
The IC50 was > 50 µM.
